# Compound activity as filed in PubChem BioAssay.
# Sampled rows, rich in hits. Any-hit rate of the full collection: about 2.1%.
# FN deposition inh: inhibitors of fibronectin matrix deposition, primary screen, AH1F cells, Alexa488-fibronectin fluorescence, plate reader | AH1F fibroblasts, overnight | inhibition, % at 12.6 µM | 0.086% of 350,000 active | AID 743247, 2014;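 active means mean inhibition across replicates of 30% or more, regardless of how many single replicates reach that level; inconclusive means mean under 30% yet at least half of replicates reach 30%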;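 further: positive control wells lacked labelled fibronectin entirely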
#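 Material: AH1F fibroblast monolayer depositing Alexa488-labelled fibronectin into matrix | Input: 10000 AH1F cells/well | Medium: DMEM plus 2% serum, read in PBS | Reagent: Alexa488-fibronectin, 24 nM final in well | Compound dosing: One dose per compound, pinned | Schedule: 1 h adhesion, overnight exposure | Measured by: Fluorescence at 485 nm excitation, 525 nm emission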
# FGF22 binding: binders of human FGF22 protein, primary screen, FGF22 synaptogenesis inhibitor project, biophysical, thermal shift, single point | Fibroblast growth factor 22 (Homo sapiens), Q9HCT0 | recombinant FGF22 thermal shift, SYPRO orange fluorescence; percent of sucrose octasulfate shift, DMSO zero | activity (Tm shift, normalised), % at 9.99 µM | 1.5% of 340,000 active | AID 651658, 2012;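 active means mean Tm shift, scaled 0 neutral to 100 positive control, at about 1.3% or above, every replicate too, limit read from the data; inconclusive means no clear call, values can overlap the other calls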
# MLL AF4-AF9 inh: inhibitors of AF4 peptide binding to AF9, primary screen, biochemical, AlphaScreen, biotin-AF4 peptide, FLAG-AF9, single point. Protein AF-9 (Homo sapiens), P42568. inhibition, % at 10 µM. 0.47% of 350,000 active. AID 651704, 2012;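 active means every replicate reaching a set inhibition limit, whatever the replicate mean, cut at about 25% in these data; inconclusive means mean inhibition reaches that limit but some replicates miss it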;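 further: 0% = plate neutral control median and 100% = total signal loss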
# ARNT-TACC3 inh: disruptors of ARNT/TACC3 protein interaction, primary screen, biochemical, AlphaScreen, single concentration; 0.66% of 390,000 active; Transforming acidic coiled-coil-containing protein 3 (Homo sapiens), Q9Y6A5; inhibition, % at 9.99 µM; AlphaScreen His-ARNT PAS-B/GST-TACC3 binding, luminescence; TACC3 fragment carries E629A point mutation;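 active means mean inhibition of replicates at least 50% and at least half of replicates each reaching 50%; inconclusive means half or more replicates reach 50% but mean below 50%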;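 further: 0% = complete ARNT plus TACC3 wells and 100% = ARNT alone without TACC3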
# PDI turbidity: inhibitors of human PDI, primary screen, biochemical, turbidity, single point, plate reader. Protein disulfide-isomerase (Homo sapiens), P07237. PDI insulin aggregation turbidity, A650, 90 min. inhibition, % at 10 µM. 0.052% of 350,000 active;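 active means mean inhibition across replicates of 30% or more, whatever share of single replicates reach that level; inconclusive means mean inhibition below 30% while every single replicate reaches 30%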
# Target sequence (P07237 whole entry, looked up): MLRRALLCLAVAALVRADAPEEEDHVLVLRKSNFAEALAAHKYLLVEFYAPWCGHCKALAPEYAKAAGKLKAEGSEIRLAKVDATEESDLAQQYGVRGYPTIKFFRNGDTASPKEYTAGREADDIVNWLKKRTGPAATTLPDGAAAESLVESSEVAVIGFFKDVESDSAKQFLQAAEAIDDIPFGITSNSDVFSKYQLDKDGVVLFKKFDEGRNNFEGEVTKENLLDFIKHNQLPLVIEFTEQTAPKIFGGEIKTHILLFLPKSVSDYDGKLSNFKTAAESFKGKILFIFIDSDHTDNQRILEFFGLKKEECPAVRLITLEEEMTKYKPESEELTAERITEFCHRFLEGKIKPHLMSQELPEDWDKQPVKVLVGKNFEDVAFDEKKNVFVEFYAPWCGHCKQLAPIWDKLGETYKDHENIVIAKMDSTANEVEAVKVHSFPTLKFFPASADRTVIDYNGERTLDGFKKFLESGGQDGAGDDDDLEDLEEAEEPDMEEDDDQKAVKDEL
# ERp5 block: inhibitors of ERp5-driven insulin aggregation, primary screen, biochemical, turbidity, absorbance 650 nm, single point; Protein disulfide-isomerase A6 (Homo sapiens), Q15084; 90 min; inhibition, % at 9.99 µM; 0.05% of 350,000 active; AID 651711, 2012;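 active means mean replicate inhibition above about 25%, with every replicate also reaching it, limit read from the data, passing the limit was not always enough; inconclusive means only one of those two criteria met; inactive means neither criterion met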
# Active calls of the source: *; u = inconclusive; x = no result shown; + = active, no number.
SMILES,FN deposition inh,FGF22 binding,MLL AF4-AF9 inh,ARNT-TACC3 inh,PDI turbidity,ERp5 block
Cc1ccc(/C=C/C(=O)NCc2ccc(S(N)(=O)=O)cc2)o1,4,43*,-10,-4,-10,14
O=S(=O)(Nc1ncnc2scc(-c3ccc(F)cc3)c12)c1cc(F)ccc1F,4,2.8*,0,-2,0,8
CCn1c(SC)nnc1-c1nn(-c2ccccc2)ccc1=O,-1,43*,-4,3,5,2
C[C@@H]1CN([C@@H](C)CO)C(=O)c2cccc(NC(=O)C3CCCCC3)c2O[C@@H]1CN(C)S(=O)(=O)c1ccc(F)cc1,x,0,1,5,x,-3
COC(=O)CC1OCC=C2CN3CCC45C6=CC(=O)C(=O)C([N+](=O)[O-])=C6NC4C1C2CC35 (centres undefined),14,0,5,x,85*,19
COC(=O)Cc1cc(=O)[nH]c(Nc2nc3ccccc3o2)n1,x,x,x,26,-7,x
Cc1ccc(-n2c(=O)[nH]c3c(oc4ccccc43)c2=O)cc1,31*,0,-5,-6,2,2
COc1cccc(-c2coc3c(C)c4oc(=O)c(CC(=O)O)c(C)c4cc23)c1,3,0,-2,14,-3,-1
COCC#Cc1ccc2c(c1)O[C@@H](CN(C)S(=O)(=O)c1ccc(F)cc1)[C@H](C)CN([C@@H](C)CO)S2(=O)=O,x,0,-2,1,x,5
CCC(=O)Nc1ccc2c(c1)OC[C@H](C)N(Cc1cccnc1)C[C@H](C)[C@H](OC)CN(C)C2=O,-8,0,-26,x,x,29*
COC(=O)CSc1nccc(C)n1,10,44*,-3,-1,-10,1
CCOc1cc(CNCCc2c[nH]c3ccccc23)cc(Cl)c1OCC(N)=O,-12,0,10,0,3,0
O=C(C1CC1)N1CCc2cc(Br)cc(S(=O)(=O)NCc3ccco3)c21,1,x,x,9,7,x
CCC(=O)Nc1ccc2c(c1)C(=O)N(C)C[C@@H](OC)[C@H](C)CN(Cc1ccccc1F)[C@@H](C)CO2,0,0,30*,-7,x,8
CCN1C(C)=C(C)S/C1=C1\SC(=S)N(C2CCCCC2)C1=O,7,44*,-1,x,-8,-2
COc1ccccc1S(=O)(=O)N[C@H]1CC[C@H](CCNC(=O)C2CCOCC2)O[C@@H]1CO,x,0,1,4,x,3
CC(C)NC(=O)Nc1ccc2c(c1)CC(=O)N([C@@H](C)CO)C[C@@H](C)[C@@H](CN(C)C(=O)Nc1ccccc1)O2,x,0,-2,-11,x,-1
CC(C)CCNC(=O)c1cccc(Cl)c1,-1,x,x,x,-2,x
CCC(=O)Oc1ccc(C(=O)Nc2cccc(C(=O)NCC(C)C)c2)cc1,-5,43*,-13,x,-7,0
NC1=NC(=O)/C(=C/c2cc(Br)c(O)c(Br)c2)S1,-6,2.0*,2,3,8,-11
CCCC#Cc1cnc2c(c1)C(=O)N([C@@H](C)CO)C[C@@H](C)[C@@H](CN(C)S(=O)(=O)c1ccccc1)O2,4,1,-1,-3,x,-2
COc1ccc(C(=O)Oc2c(CN3CCOCC3)cc(Cl)c3cccnc23)cc1,x,x,x,65*,4,x
COc1ccc(N(CC(=O)NCc2ccco2)S(=O)(=O)c2ccccc2)cc1,4,43*,2,2,-1,-4
O=C(NCc1ccccn1)c1c(Cl)cccc1Cl,x,x,x,-2,-1,x
O=C(NCC[C@H]1CC[C@H](NS(=O)(=O)c2ccc(Cl)cc2)[C@H](CO)O1)Nc1ccc(F)cc1,-2,x,30*,x,x,1
SMILES,FN deposition inh,FGF22 binding,MLL AF4-AF9 inh,ARNT-TACC3 inh,PDI turbidity,ERp5 block
CCOc1cc(/C=N/Nc2nn3cnnc3c3ccccc23)ccc1O,8,0,-20,57*,6,2
COCC(=O)Nc1cc(C(=O)NCCc2ccccc2)ccc1Cl,-4,0,-6,-3,0,-1
COc1ccc(CN(C)C[C@@H]2Oc3ccc(NC(=O)Cc4ccccc4)cc3C(=O)N([C@@H](C)CO)C[C@H]2C)cc1,x,0,-1,-7,x,1
c1ccc(N2CCN(Cc3ccc4c(c3)OCO4)CC2)nc1,-6,0,1,x,4,1
COc1ccc(CCNc2nc(-c3ccccn3)cs2)cc1OC,-5,0,x,65*,-3,-3
COc1ccc(/C=C(\NC(=O)c2ccc(C)cc2)C(=O)NCCN2CCOCC2)cc1,-2,1.4*,-5,17,5,-1
Cc1noc(C)c1NC(=O)N[C@@H]1C=C[C@@H](CC(=O)NCCCN(C)C)O[C@@H]1CO,7,x,x,x,x,x
CC[C@H](C)[C@H](NC(N)=O)C(=O)NCCc1ccc(Cl)cc1,-6,44*,-1,2,4,8
CCN1C(=O)CSC1=Nc1ccc(Cl)c(Cl)c1,1,0,1,+,-2,2
Cc1ccc(S(=O)(=O)/N=C/N(C)C)cc1,x,x,x,-2,0,x
Cc1ccc(NC(=O)CSc2ccc3nnc(-c4ccccn4)n3n2)cc1,2,0,-2,20,8,-11
COC(=O)c1c(NC(=O)CC2SC(N)=NC2=O)sc(C)c1C (centres undefined),2,44*,-5,x,-5,1
CC(NC(=O)CN(C)S(=O)(=O)c1cnc[nH]1)c1ccccc1 (centres undefined),4,44*,-7,1,1,1
N#CNC(=Nc1cccc(F)c1)SCc1ccccc1,7,44*,-1,x,2,-5
C[C@]12CC[C@@H]3c4ccc(OS(=O)(=O)O)cc4CC[C@H]3[C@@H]1CCC2=O,-8,1,-1,-3,5,4
CCC(C)C(=O)Nc1nnc(SCC(=O)Nc2ccccc2F)s1 (centres undefined),-2,44*,-5,x,1,1
C=CCc1cccc(/C=N/NC(=O)CNc2ccccc2)c1O,x,x,x,0,-1,x
O=C(N[C@H]1CC[C@@H](CCn2cc(C3(O)CCCC3)nn2)O[C@H]1CO)C1CC1,x,0,-3,-4,x,-1
